Measurements: ChEMBL document CHEMBL1137779, “Discovery of 2-[5-(4-chloro-phenyl)-1-(2,4-dichloro-phenyl)-4-ethyl-1H-pyrazol-3-yl]-1,5,5-trimethyl-1,5-dihydro-imidazol-4-thione (BPR-890) via an active metabolite. A novel, potent and selective cannabinoid-1 receptor inverse agonist with high antiobesity efficacy in DIO mice” (J Med Chem, 2009)
Calls of active or inactive are those of the source. The calls are words filed in the database; no cut-off is given here.

Assays:
Cannabinoid receptor 2 = Cannabinoid receptor 2 (Homo sapiens, UniProt P34972); experiment: Displacement of [3H]CP-55940 from human recombinant CB2R expressed in HEK293 cells; type: cell-based
Sequence of Cannabinoid receptor 2 (P34972 whole entry): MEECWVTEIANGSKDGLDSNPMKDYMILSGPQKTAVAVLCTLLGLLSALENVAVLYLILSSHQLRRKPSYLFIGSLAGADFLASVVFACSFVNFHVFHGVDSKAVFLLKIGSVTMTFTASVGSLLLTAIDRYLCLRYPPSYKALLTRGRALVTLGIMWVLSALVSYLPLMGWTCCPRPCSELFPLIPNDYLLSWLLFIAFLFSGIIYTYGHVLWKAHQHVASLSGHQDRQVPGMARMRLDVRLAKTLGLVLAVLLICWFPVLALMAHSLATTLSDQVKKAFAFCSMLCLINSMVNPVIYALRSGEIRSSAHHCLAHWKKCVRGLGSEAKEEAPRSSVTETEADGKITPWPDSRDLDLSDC

Homo sapiens = species: Homo sapiens; experiment: Selectivity ratio of IC50 for human recombinant CB2R to IC50 for human recombinant CB1R
Outline: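 hCB1- or hCB2-transfected HEK 293 stable clones; purified membranes (0.2-8 μg) incubated with 0.75 nM [3H]CP-55,940 plus test compound in 50 mM Tris-HCl, 5 mM MgCl2, 1 mM EDTA, 0.3% BSA, pH 7.4, 1.5 h at 30 °C. Nonspecific binding with 1 μM CP-55,940. Filtration, bound radioactivity counted; IC50 by nonlinear regression. Mean ± SD of at least three independent experiments.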

Cannabinoid receptor 1 [1] = biological target: T1, Cannabinoid receptor 1 (Homo sapiens, UniProt P21554); experiment: biochemical; type: cell-based, HEK293
T1 sequence (P21554 whole entry): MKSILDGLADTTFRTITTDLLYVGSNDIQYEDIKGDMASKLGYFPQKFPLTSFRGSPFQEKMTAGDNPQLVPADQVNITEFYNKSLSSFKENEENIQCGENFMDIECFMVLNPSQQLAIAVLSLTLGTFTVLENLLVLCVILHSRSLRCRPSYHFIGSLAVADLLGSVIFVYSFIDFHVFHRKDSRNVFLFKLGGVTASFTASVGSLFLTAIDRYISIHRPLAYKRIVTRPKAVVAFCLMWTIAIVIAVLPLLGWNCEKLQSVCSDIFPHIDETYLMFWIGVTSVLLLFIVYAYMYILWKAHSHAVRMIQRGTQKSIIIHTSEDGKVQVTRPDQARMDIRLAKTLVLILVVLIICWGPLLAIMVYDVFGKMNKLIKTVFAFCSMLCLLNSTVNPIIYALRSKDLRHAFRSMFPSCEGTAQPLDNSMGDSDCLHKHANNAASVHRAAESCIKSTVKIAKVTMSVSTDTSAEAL

Cannabinoid receptor 1 [2] = biological target: T1, Cannabinoid receptor 1; type: cell-based, HEK293
Mus musculus [3] = experiment: Induction of weight loss in diet induced obesity C57BL/6 mouse model at 10 mg/kg, po qd relative to control; type: functional
Outline: (§1)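 DIO mice, weight-matched into groups (n = 8/group), given vehicle (10% DMSO/10% Tween 80/80% H2O) or compound by oral gavage once daily for 29 days. Food intake and body weight recorded daily. Read-out is cumulative percentage body-weight change versus vehicle, reported as mean ± standard error.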

Brain [4] = experiment: Drug level in brain of diet-induced obesity C57BL/6 mouse model at 10 mg/kg, po; type: ADME, organism-based; design: dose 10 mg/kg, route oral; details: in vivo
Brain [5] = experiment: Drug level in brain of diet-induced obesity C57BL/6 mouse model at 0.3 mg/kg, po; type: ADME, organism-based; design: dose 0.3 mg/kg, route oral; details: in vivo
Rattus norvegicus [6] = experiment: Induction of weight loss in diet induced obesity Wistar rat model at 0.3 mg/kg, po qd after 29 days relative to control; type: functional
Mus musculus [7] = experiment: Induction of weight loss in po dosed diet induced obesity C57BL/6 mouse model assessed as minimum effective dose after 29 days; type: functional; outline: as §1
Rattus norvegicus [8] = experiment: Induction of weight loss in diet induced obesity Wistar rat model at 0.1 mg/kg, po qd after 29 days relative to control; type: functional
Mus musculus [9] = experiment: Reduction of food intake in diet induced obesity C57BL/6 mouse model at 0.03 mg/kg, po after 29 days; type: functional, organism-based; design: dose 0.03 mg/kg
Outline: (§2)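 Weight-matched DIO mice (n = 8/group) gavaged once daily with compound or vehicle (10% DMSO/10% Tween 80/80% H2O) for 29 days. Food consumed and body weight measured daily. Mean ± standard error.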

Mus musculus [10] = experiment: Induction of weight loss in diet induced obesity C57BL/6 mouse model at 0.3 mg/kg, po after 29 days relative to control; type: functional; outline: as §1
Mus musculus [11] = experiment: Induction of weight loss in diet induced obesity C57BL/6 mouse model at 0.03 mg/kg, po after 29 days relative to control; type: functional; outline: as §1
Mus musculus [12] = experiment: Reduction of food intake in diet induced obesity C57BL/6 mouse model at 0.3 mg/kg, po after 29 days; type: functional, organism-based; design: dose 0.3 mg/kg; outline: as §2
Mus musculus [13] = experiment: Reduction of food intake in diet induced obesity C57BL/6 mouse model at 0.1 mg/kg, po after 29 days; type: functional, organism-based; design: dose 0.1 mg/kg; outline: as §2
Rattus norvegicus [14] = experiment: Suppression of food intake in Wistar rat spontaneously feeding model at 0.3 mg/kg, po after 6 hrs
Mus musculus [15] = experiment: Induction of weight loss in diet induced obesity C57BL/6 mouse model at 0.1 mg/kg, po after 29 days relative to control; type: functional; outline: as §1
Mus musculus [16] = experiment: Induction of weight loss in diet induced obesity C57BL/6 mouse model at 1 mg/kg, po after 29 days relative to control; type: functional; outline: as §1
Brain [17] = experiment: Drug level in brain of diet-induced obesity C57BL/6 mouse model at 1 mg/kg, po; type: ADME, organism-based; design: dose 1 mg/kg, route oral; details: in vivo
Rattus norvegicus [18] = experiment: Suppression of food intake in Wistar rat spontaneously feeding model at 3 mg/kg, po after 6 hrs

| SMILES | IC50 (Cannabinoid receptor 2) [nM] | Ratio IC50 (Homo sapiens) | IC50 (Cannabinoid receptor 1 [1]) [nM] | also measured |
| --- | --- | --- | --- | --- |
| CCc1c(C2=NC3(CCCC3)C(=O)N2)nn(-c2ccc(Cl)cc2Cl)c1-c1ccc(Cl)cc1 | 1370 | 94 | 14.6 |  |
| CCCCN1C(c2nn(-c3ccc(Cl)cc3Cl)c(-c3ccc(Cl)cc3)c2C)=NC(=O)C1(C)C | 4760 | 4 | 1110 |  |
| Cc1c(C2=NC(=O)C(C)(C)N2C)nn(-c2ccc(Cl)cc2Cl)c1-c1ccc(C(F)(F)F)cc1 | 3970 | 250 | 15.9 | EC50 (Cannabinoid receptor 1 [2]): 81 nM |
| Cc1c(C2=NC(=O)C(C)(C)N2C)nn(-c2ccc(Cl)cc2Cl)c1-c1ccc(Cl)cc1 | 487 | 9 | 54.7 |  |
| CN1C(c2cc(-c3ccc(Cl)cc3)n(-c3ccc(Cl)cc3Cl)n2)=NC(=O)C1(C)C | 7950 | 24 | 325 |  |
| CCCN1C(c2nn(-c3ccc(Cl)cc3Cl)c(-c3ccc(Cl)cc3)c2C)=NC(=O)C1(C)C | 5510 | 7 | 854 |  |
| Cc1c(C2=NC(C)(C)C(=O)N2C)nn(-c2ccc(Cl)cc2Cl)c1-c1ccc(Cl)cc1 | 3250 | 97 | 33.6 |  |
| CN1C(c2nn(-c3ccc(Cl)cc3Cl)c(-c3ccc(Cl)cc3)c2C2CC2)=NC(=O)C1(C)C | 822 | 19 | 43.9 |  |
| Cc1c(C(=O)NN2CCCCC2)nn(-c2ccc(Cl)cc2Cl)c1-c1ccc(Cl)cc1 [RIMONABANT] |  |  |  | Activity (Mus musculus [3]): 23.8%; Drug uptake (Brain [4]): 113 ng/g |
| CCc1c(C2=NC3(CCCCC3)C(=O)N2)nn(-c2ccc(Cl)cc2Cl)c1-c1ccc(Cl)cc1 | 497 | 40 | 12.3 |  |
| Cc1c(C(=O)NC(=O)C(C)(C)N(C)C)nn(-c2ccc(Cl)cc2Cl)c1-c1ccc(Cl)cc1 |  | 35 | 82.9 |  |
| CCc1c(C2=NC(=O)C(C)(C)N2C)nn(-c2ccc(Cl)cc2Cl)c1-c1ccc(Cl)cc1 | 2740 | 213 | 12.9 | EC50 (Cannabinoid receptor 1 [2]): 9.8 nM |
| Cc1c(C2=NC(=S)C(C)(C)N2C)nn(-c2ccc(Cl)cc2Cl)c1-c1ccc(Cl)cc1 | 901 | 143 | 6.3 | EC50 (Cannabinoid receptor 1 [2]): 8.5 nM |
| CCc1c(C2=NC(=S)C(C)(C)N2C)nn(-c2ccc(Cl)cc2Cl)c1-c1ccc(Cl)cc1 | 4750 | 396 | 12 | Drug uptake (Brain [5]): 243 ng/g; Activity (Rattus norvegicus [6]): 9.5%; MED (Mus musculus [7]): 0.03 mg/kg; Activity (Rattus norvegicus [8]): 5.1%; Activity (Mus musculus [9]): Active; Activity (Mus musculus [10]): 25.4%; EC50 (Cannabinoid receptor 1 [2]): 5.1 nM; Activity (Mus musculus [11]): 14.7%; Activity (Mus musculus [12]): Active; Activity (Mus musculus [13]): Active; Activity (Rattus norvegicus [14]): Active; Activity (Mus musculus [15]): 19.4% |
| CN1C(c2nn(-c3ccc(Cl)cc3Cl)c(-c3ccc(Cl)cc3)c2Br)=NC(=O)C1(C)C | 1570 | 37 | 42.5 |  |
| Cc1c(C2=NC(=O)C(C)(C)N2C2CC2)nn(-c2ccc(Cl)cc2Cl)c1-c1ccc(Cl)cc1 | 1950 | 21 | 95.2 |  |
| CCc1c(C2=NC(C)(C)C(=O)N2C)nn(-c2ccc(Cl)cc2Cl)c1-c1ccc(Cl)cc1 | 4330 | 128 | 33.8 | EC50 (Cannabinoid receptor 1 [2]): 65.5 nM |
| CCN1C(c2nn(-c3ccc(Cl)cc3Cl)c(-c3ccc(Cl)cc3)c2C)=NC(=O)C1(C)C | 1170 | 11 | 107 |  |
| COc1ccc(-c2c(C)c(C3=NC(=O)C(C)(C)N3C)nn2-c2ccc(Cl)cc2Cl)cc1 | 1060 | 5 | 212 |  |
| Cc1c(C2=NC(=O)C(C)(C)N2Cc2ccccc2)nn(-c2ccc(Cl)cc2Cl)c1-c1ccc(Cl)cc1 | 5130 | 26 | 197 |  |
| CCc1c(C2=NC3(CCC3)C(=O)N2)nn(-c2ccc(Cl)cc2Cl)c1-c1ccc(Cl)cc1 | 3180 | 139 | 22.8 | EC50 (Cannabinoid receptor 1 [2]): 12.3 nM |
| CCc1c(C2=NC(=O)C(C)(C)N2C)nn(-c2ccc(Cl)cc2Cl)c1-c1ccc(Br)cc1 | 768 | 47 | 16.3 |  |
| CCc1c(C2=NC(C)(C)C(=O)N2)nn(-c2ccc(Cl)cc2Cl)c1-c1ccc(Cl)cc1 | 10300 | 314 | 32.6 | MED (Mus musculus [7]): 0.1 mg/kg; Activity (Mus musculus [16]): 27.4%; EC50 (Cannabinoid receptor 1 [2]): 20.2 nM; Drug uptake (Brain [17]): 1118 ng/g; Activity (Rattus norvegicus [18]): Active |
| C=CCN1C(c2nn(-c3ccc(Cl)cc3Cl)c(-c3ccc(Cl)cc3)c2C)=NC(=O)C1(C)C | 2880 | 12 | 249 |  |
| Cc1c(C2=NC(=O)C(C)(C)N2C)nn(-c2ccc(Cl)cc2Cl)c1-c1ccc(Br)cc1 | 1100 | 23 | 47.4 |  |
| Cc1c(C2=NC(C)(C)C(=O)N2)nn(-c2ccc(Cl)cc2Cl)c1-c1ccc(Cl)cc1 | 3500 | 66 | 53.4 |  |
